Measured values taken from ChEMBL document CHEMBL4513216, “Probing the Open Global Health Chemical Diversity Library for Multistage-Active Starting Points for Next-Generation Antimalarials” (ACS Infect Dis, 2020).

Test: Toxicity liver stage against HepG2, at 10uM
Format: cell-based
Parameters: test concentration 10 uM, cell line HepG2-A16-CD81EGFP
Conditions: human, HepG2-A16-CD81EGFP cells; read-out: INHIBITION
How it was run: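 Uninfected HepG2-A16-CD81EGFP cells, 3 × 10^3 per well, 1536-well, plated on prespotted compound at 10 μM final, parasite-free screening media added to match infected plates; puromycin 10 μM positive, DMSO 0.5% negative; run in parallel with 48 h PbLuc assay at 37 °C, 5% CO2; viability by CellTiter-Glo luminescence, normalized to controls.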

SMILES | cytotoxicity at 10 µM
O=C(CN1CCN(C(=O)c2ccccc2)CC1)Nc1ccc(Br)cn1 | 14.1%
Cc1ccc(-c2c[nH]c([C@@H]3COCCN3Cc3ncc[nH]3)n2)cc1 | 0.835%
CN1CCN(S(=O)(=O)c2cccc(F)c2)c2ccccc21 | 38.5%
CCN1Cc2cc(F)ccc2N(CC(O)C(F)(F)F)CCC1=O (centres undefined) | -3.4%
COc1ccc(-c2noc(C(N)CCSC)n2)cc1OC (centres undefined) | 11.2%
CSCC[C@@H](CO)NC(=O)c1ccc2nc(NS(C)(=O)=O)sc2c1 | 10.7%
CCOCC(=O)NCC(Cc1cccc(F)c1)n1cccc1 (centres undefined) | -6.22%
Cc1noc(CNC(=O)CN(C)c2nc3c(F)cccc3s2)n1 | 3.76%
Cn1c(C(F)(F)F)nn(CCNC(=O)Nc2ccccc2F)c1=O | -2.59%
O=C(C1CCC1)N1C[C@@H]2CN(c3ccccc3)C(=O)[C@@H]2C1 | 1.05%
CN(c1ncc(C(=O)Nc2ccccc2)c(N)n1)C1CCCCC1 | -6.21%
COc1ccc(CC2CN(Cc3cncn3C)CCO2)cc1 (centres undefined) | 0.328%
O=C(O)COc1ccccc1CN1CCCC1c1cnccn1 (centres undefined) | 22%
O=C(CC1CCCCC1)N1CCC(c2ncc3c(n2)CCNC3)CC1 | -8.21%
Cn1cc(CN2CC[C@H](O)[C@@H](n3ccc(=O)[nH]c3=O)CC2)cn1 | 20.4%
O=C(C1CC1)N1CCCC(c2nc(O)cc(-c3ccncc3)n2)C1 (centres undefined) | 31.2%
Cc1noc2nc(C3CCN(Cc4ccccn4)CC3)cc(C(F)F)c12 | -13%
CCc1cc(O)nc(C2CCCN(Cc3ccncc3)C2)n1 (centres undefined) | -7.05%
CC(=O)N1CC2(CCCN2Cc2ccc(Cl)cc2)Cc2ccccc21 (centres undefined) | 11.9%
CS(=O)(=O)N1CC2(CCN(CC3CCCCC3)CC2)Cc2ccccc21 | 6.25%
Cc1c(Br)cccc1NC(=O)N(C)CCO | -24.5%
CNS(=O)(=O)CCCN1CCN(C(C#N)c2ccccc2)CC1 (centres undefined) | 7.7%

SMILES | cytotoxicity at 10 µM
CC(C(=O)NCc1ccc2c(c1)OCCO2)n1cncn1 (centres undefined) | -141%
CCCC(C#N)NC(=O)c1sccc1CC (centres undefined) | 12.7%
COC(=O)CC1CCCCN1CC(=O)Nc1cc(F)ccc1F (centres undefined) | 6.55%
CC(c1ccccc1)N(C)C(=O)CN1CCN(c2cnccn2)CC1 (centres undefined) | 3.96%
CC(C)(C)NC(=O)C1CCCCN1Cc1nccn1CC(F)(F)F (centres undefined) | 6.21%
CCN(CC)C1CCN(C(=O)Nc2cc(F)c(OC)c(F)c2)C1 (centres undefined) | 4.55%
CCN1CCCN(S(=O)(=O)c2cc3ccccc3o2)CC1 | 3.53%
O=C(CNc1cc(-n2cnnn2)ccc1F)Nc1cc(F)ccc1F | -4.09%
Cc1nc(C)n(CC2CCCCN2CCCN2CCCC2=O)n1 (centres undefined) | -2.35%
CN(CCS(C)(=O)=O)C1CCCN(Cc2noc(C3CC3)n2)C1 (centres undefined) | 14.6%
CC(C)(C)c1nc(CC(=O)NC2CCN(C3CC3)C2)cs1 (centres undefined) | -9.25%
O=C(Nc1cc(CSCCO)ccn1)c1cc2ccccc2[nH]1 | 17.3%
CCC(Nc1nnnn1-c1ccccc1)C(=O)NC1CCSCC1 (centres undefined) | -16%
Cc1cc(C(=O)NC2(c3ccc(Br)cc3)CC2)n(C)n1 | 56.7%
CCNC(=O)N1CCc2ccc(NC(=O)NCc3ccsc3)cc21 | -11.8%
O=S(=O)(NCC1CCN(CCN2CCOCC2)C1)c1ccccc1F (centres undefined) | -57.9%
Cn1c(=O)[nH]c(=O)c2cc(C(=O)N3CCCC3C3CCCC3)cnc21 (centres undefined) | 14%
CCSc1cncc(N2CCC(C(=O)Nc3ccccn3)CC2)n1 | 26.3%
NC(=O)c1ccc(N2CCCCC2)c(NC(=O)c2cncc(Br)c2)c1 | -9.41%
CCCN1CCC(NC(=O)c2ccc(F)cc2I)CC1 | -11.8%
O=C(c1c2c(N3CCCC3)ncnc2n2ccccc12)N1CCCC1 | -70.7%
CC1c2ncc(COCC3CCOCC3)n2CCN1C(=O)c1ccco1 (centres undefined) | -0.882%

SMILES | cytotoxicity at 10 µM
Cc1ncc(-c2ccnc(N[C@@H](C)CO)n2)c(C2CCCCC2)n1 | -20.7%
CCN1CCCC(C)(C(=O)NCc2nccn2Cc2ccccc2)C1 (centres undefined) | 4.69%
CCOC(=O)C1(Cc2cccc(Cl)c2)CCCN(Cc2ncc[nH]2)C1 (centres undefined) | -5.22%
O=C(c1cnc(C2CC2)nc1)N1CCC(N2CCC(O)CC2)CC1 | 2.33%
Cc1nn(C)cc1-c1ccnc(N2CCSCC2)n1 | 3.47%
CCOc1ccc(CN2CC[C@](C)(O)C(C)(C)C2)cn1 | 5.88%
CNC(=O)c1ccnc(N2CCCC(COc3cccc(C)c3)C2)c1 (centres undefined) | 7.68%
CC(C)=CCCN1CCN(C)C2(CCC(=O)N(C)CC2)C1 (centres undefined) | -54%
Nc1nc(O)cc(N2CCC(c3cc(Cc4ccccc4)n[nH]3)CC2)n1 | 1.85%
Cc1nccc(-c2cccc(-c3ccn(CC4CCNC4)n3)c2)n1 (centres undefined) | 10.7%
COCCC1(C(=O)O)CCCN(C(=O)c2cnc3c(c2)CCCC3)C1 (centres undefined) | -44.5%
CC(C)N1CCC(CC(=O)N2CCC(C(O)c3nccn3C)CC2)CC1 (centres undefined) | -0.153%
O=c1cc(N2CCCC2)cnn1Cc1noc(C2CCCO2)n1 (centres undefined) | -59.8%
COc1ccc(-c2noc(CN3CCN(c4cnccn4)CC3)n2)cc1 | 6.58%
CN(CCC(C)(C)O)C(=O)C1CCC(=O)N(Cc2ccc(Cl)cc2)C1 (centres undefined) | 7.67%
Cc1ccc(-c2ccnc(N(C)CC3CCCO3)n2)c(C)n1 (centres undefined) | -2.59%
Cc1ccc2[nH]c(=O)cc(C(=O)N[C@@H]3C[C@@H](CO)N(C)C3)c2c1 | 5.43%
CC(=O)NCCc1nc(C(C)C)nn1-c1ccncc1C | 3.26%
Cn1cc(CN2CCCC23CCN(c2nc4ccccc4s2)CC3)cn1 | 4.86%
OC1(CN2CCCCC2)CCN(c2nccc(C(F)(F)F)n2)C1 (centres undefined) | -7.07%
O=S(=O)(c1c(Cl)nc2sccn12)N1CCC2(CCNCC2)C1 | 6.11%
COc1cccc(-c2noc(-c3ccc(NCCCN)nc3)n2)c1OC | -1.43%

SMILES | cytotoxicity at 10 µM
O=C(O)[C@@H]1CN(Cc2nc3ncccn3n2)C[C@H]1c1cccc(F)c1 | -10.6%
CSc1ccccc1C(=O)N1CCN(C)C2(CCC(=O)N(C)CC2)C1 (centres undefined) | 3.84%
Cc1c(C(C)NC2CCN(C(C)C)CC2)cnn1-c1ccc(F)cc1F (centres undefined) | -6.58%
CC(C)=CCC1(C(=O)O)CCCN(c2ccnc(C)n2)C1 (centres undefined) | -0.842%
Cc1ccc(-c2cccc(-c3ccn(CCN4CCCC4)n3)c2)nn1 | -8.74%
CCCc1cc(C(=O)N(C)Cc2cccc3ncccc23)n(C)n1 | -0.758%
Cn1ccnc1-c1ccccc1C(=O)N1CCc2c(nc(N)[nH]c2=O)C1 | -5.3%
C[C@@H]1CN(C(=O)c2ccc(C#N)nc2)C[C@@]1(O)C1CC1 | -28.8%
Cc1nnc(NC(=O)NCc2ccc(OC3CCCC3)nc2)s1 | 0.141%
CCc1c(C(=O)N2CCC(CC(N)=O)CC2)cnn1C(C)(C)C | 2.2%
CC(O)CN1CCN(Cc2coc(-c3ccc(Cl)cc3)n2)CC1 (centres undefined) | -7.42%
Cc1cnc(C(=O)N2CCCC(n3cccn3)C2)cn1 (centres undefined) | -0.29%
Cc1ccc(-n2nnc(C(=O)NCC(F)(F)F)c2C2CC2)cc1 | -6.94%
Cc1cnn(C2CCCN(C(=O)c3ccc(-n4cnnn4)cc3)C2)c1 (centres undefined) | -4.57%
Cc1cccc(CNCc2ccc(NC(=O)NC(C)C)cc2)c1 | -3.03%
FC(F)(F)c1ccc(CN2CCN(Cc3cscn3)CC2)cc1 | -4.94%
CN(Cc1cscn1)C1CCCN(Cc2noc(C3CC3)n2)C1 (centres undefined) | -2.77%
Cc1nnc(NC(=O)NCc2ccc(N3CCN(C)CC3)nc2)s1 | -7.91%
Cc1cc(C)c(CNC(=O)N(C)Cc2sccc2C)c(=O)[nH]1 | -1.77%
CC(O)CN1CCN(Cc2cccc(C(=O)N(C)C)c2)CC1 (centres undefined) | -3.93%
Cc1cc(C)cc(C2(C(=O)NC(C)Cn3ccnc3)CC2)c1 (centres undefined) | -8.26%
Cc1cnc(NC(=O)c2ccc(-n3ncc(C#N)c3N)cc2)s1 | 5.88%

SMILES | cytotoxicity at 10 µM
O[C@@H]1CN(Cc2ccc(F)c(F)c2)CC[C@H]1NCc1ccccn1 | 3.85%
CCOCc1ccc(CNC2=NCCCN2)cc1 | -51.5%
COCC1c2c(cnn2CC2CC2)CCN1Cc1cc(C)on1 (centres undefined) | 5.5%
O=C1NCCN(CC2CC2)C12CCN(Cc1ccccc1)CC2 | -78.7%
Fc1cnc(N2CCn3cc(CNc4ccccn4)nc3C2)nc1 | -0.665%
O=C(NC1CC1)[C@@H]1C[C@@H]2CCN(Cc3ccccc3)C[C@@H]2O1 | -65.8%
CC(C)NC1CCc2c(ccc(=O)n2CC2CC2)C1 (centres undefined) | -76.5%
CCc1cnc(N2CCC3(CC2)CN(c2cccnc2)C(=O)CO3)nc1 | 7.18%
CN(C)CCOCC1CN(C(=O)N2CCCC2)Cc2ccnn2C1 (centres undefined) | 4.55%
CNC(=O)[C@H]1C[C@@H]2CN(S(=O)(=O)c3ccc(OC)cc3)C[C@@H]2N1C | -3.9%
COc1ccc(CN2CC[C@H](O)[C@@H]2Cc2cnn(C)c2)cc1 | -81.7%
c1ccc(CN2CC[C@H]3[C@H]2CCN3c2ncccn2)nc1 | 1.24%
O=C(O)c1cc2c(nc1-c1ccoc1)CCN(CC1CCOC1)CC2 (centres undefined) | -81.9%
Cn1ccc(CN2CCC3(CC2)CC(Nc2cnccn2)CO3)n1 (centres undefined) | -2.66%
Cc1ccc(CN2C[C@@H]3CN(c4ncc(F)cn4)C[C@@H]3C2)cc1 | 1.86%
COCCN1CCOCC12CCN(C(=O)c1ccncc1)CC2 | -71.9%
O=S1(=O)CCN(Cc2cccnc2)[C@H]2CCN(c3ncccn3)CC[C@H]21 | -11.2%
Cc1nc(C2(O)CCCNCC2)sc1CCOc1ccc(F)cc1 (centres undefined) | -15.8%
Cn1cc(-c2cnc(N3CCOCC3)nc2)cc1C(=O)NCCC#N | -83.9%
Cc1ccc(CN2CCC3(CC2)CC(N2CCN(C)CC2)CO3)s1 (centres undefined) | -94.6%
CC(=O)Nc1c(C)noc1C=Cc1ccc(S(=O)(=O)NC2CC2)cc1 | 0.54%
